Active and inactive are the calls of the source. No cut-off for these calls is given here. Where a SMILES comes first, the peptide text is derived from it. Bridges are numbered along the chain shown (N, C = ends). [ ]: non-standard residue; d: D form. S5 = C=CCCC[C@](C)(N)C(=O)O; Nle = CCCC[C@H](N)C(=O)O
What was measured:
[1] = Inhibition of EGFP-fused MERS-CoV spike protein mediated cell-cell fusion between viral protein expressing human 293T cells and human HuH7 target cells after 4 hrs by inverted fluorescence microscopic analysis; design: species or system Middle East respiratory syndrome-related coronavirus
Summary of the method: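 Huh-7 target cells expressing DPP4 were seeded at 5 × 10^4/well and kept at 37 °C for 5 h. Inhibitors were added, then 293T effector cells co-expressing S protein and EGFP (1 × 10^4/well); 293T/EGFP-only cells served as negative control. After 4 h coculture at 37 °C, fused and unfused cells were counted by fluorescence microscopy.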

[2] = Binding affinity to NHR peptide HR1P in pH 7.2 phosphate buffer at 50 uM after 30 mins by CD spectroscopic method
Summary of the method: (§1)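 Peptides were at 50 µM final in 50 mM PBS, pH 7.2. Equimolar HR1P/peptide mixtures were incubated at 25 °C for 30 min before CD scanning. α-Helicity was taken from [θ]222, where -33,000 deg cm2/dmol = 100% helix.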

[3] = Binding affinity to NHR peptide HR1P in pH 7.2 phosphate buffer at 250 uM after 30 mins by sedimentation velocity analysis
Summary of the method: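 HR1P/peptide mixtures at 250 µM in 50 mM PBS were incubated at 25 °C for 30 min. After an initial scan at 3000 rpm for 10 min, sedimentation velocity was run at 60,000 rpm, 280 nm, 20 °C, for 7 h. Weight-averaged molecular weights were obtained by fitting.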

Calu-3 = assay: Cytotoxicity against human Calu3 cells at 100 uM after 48 hrs by CCK-8 assay; type: cell-based; details: calu-3, 48 h
Summary of the method: (§2)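 Cells (1 × 10^5 per well) were preincubated at 37 °C for 12 h, then given graded peptide concentrations. After 48 h at 37 °C, CCK-8 was added and absorbance at 450 nm was read 2 h later.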

[4] = (§3) Inhibition of MERS-CoV spike protein mediated cell-cell fusion between viral protein expressing human 293T cells and human HuH7 target cells assessed as decrease in pseudovirus infection preincubated with virus for 1 hr followed by HuH7 cells addition measured after 48 hrs by luciferase reporter gene assay; design: species or system Middle East respiratory syndrome-related coronavirus
Summary of the method: (§4)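 Graded peptide concentrations were preincubated with luciferase-reporter pseudovirus bearing MERS-CoV S for 1 h at room temperature. The mixture was added to Huh-7 or Calu-3 cells, with medium refreshed at 12 h. After a further 48 h at 37 °C, luciferase was read. Values are from three independent experiments, mean ± SD.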

[5] = Cytotoxicity against human HuH7 cells after 48 hrs by CCK-8 assay; type: cell-based, Huh-7; summary of the method: as §2
[6] = as §3, with “human Calu3” for “human HuH7”; design: species or system Middle East respiratory syndrome-related coronavirus; summary of the method: as §4
[7] = Binding affinity to NHR peptide HR1P in pH 7.2 phosphate buffer at 200 uM after 30 mins by N-PAGE analysis
Summary of the method: (§5)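 Stapled peptide and HR1P, each 200 µM (in 50 mM PBS or ddH2O), were incubated together at 25 °C for 30 min. Samples in Tris-glycine native sample buffer were run on an 18% Tris-glycine gel (pH 8.3 buffer) at 120 V for 3 h at room temperature and stained with Coomassie blue R250.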

[8] = Binding affinity to NHR peptide HR1P in pH 7.2 phosphate buffer assessed as formation of alpha-helical complex at 50 uM after 30 mins by CD spectroscopic method; summary of the method: as §1
[9] = Binding affinity to NHR peptide HR1P in pH 7.2 phosphate buffer assessed as thermal unfolding transition at 50 uM after 30 mins by CD spectroscopic method
Summary of the method: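 Equimolar HR1P/peptide mixtures, 50 µM final in 50 mM PBS pH 7.2, were preincubated at 25 °C for 30 min. Thermal denaturation was followed by CD at 222 nm over a 10–90 °C gradient at 2 °C/min.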

[10] = Binding affinity to NHR peptide HR1P in pH 7.2 phosphate buffer assessed as formation of alpha-helical complex at 200 uM after 30 mins by N-PAGE analysis; summary of the method: as §5
[11] = Middle East respiratory syndrome-related coronavirus

| Compound | EC50 [1] [nM] | Activity [2] | Activity (Calu-3) | EC50 [4, 11] [nM] | CC50 at 48 h [5] [nM] | Activity [8] | Tm [9] [°C] | other results |
| --- | --- | --- | --- | --- | --- | --- | --- | --- |
| CSCC[C@H](NC(=O)[C@H](CCC(=O)O)NC(=O)[C@H](Cc1ccc(O)cc1)NC(=O)[C@@H](NC(=O)[C@H](CC(C)C)NC(=O)[C@H](CC(=O)O)NC(=O)[C@H](CC(C)C)NC(C)=O)[C@@H](C)O)C(=O)N[C@@H](CC(C)C)C(=O)N[C@@]1(C)CCC/C=C/CCC[C@@](C)(C(=O)N[C@H](C(=O)N[C@@H](CCCCN)C(=O)N[C@@H](C)C(=O)N[C@@H](CC(C)C)C(=O)N[C@@H](CC(N)=O)C(=O)N[C@@H](CCC(=O)O)C(=O)N[C@@H](CO)C(=O)N[C@@H](Cc2ccc(O)cc2)C(N)=O)C(C)C)NC(=O)[C@H](CCC(N)=O)NC(=O)[C@H](CCC(N)=O)NC(=O)[C@H](CC(C)C)NC1=O (Ac-LDLTYEML[S5]LQQ[S5]VKALNESY-NH2; staple (E) 9-13) | > 50000 | inactive |  |  |  |  |  |  |
| CSCC[C@H](NC(=O)[C@H](CCC(=O)O)NC(=O)[C@H](Cc1ccc(O)cc1)NC(=O)[C@@H](NC(=O)[C@H](CC(C)C)NC(=O)[C@H](CC(=O)O)NC(=O)[C@H](CC(C)C)NC(C)=O)[C@@H](C)O)C(=O)N[C@@H](CC(C)C)C(=O)N[C@@H](CO)C(=O)N[C@@H](CC(C)C)C(=O)N[C@@H](CCC(N)=O)C(=O)N[C@@H](CCC(N)=O)C(=O)N[C@H](C(=O)N[C@H](C(=O)N[C@@H](CCCCN)C(=O)N[C@@]1(C)CCC/C=C\CCC[C@@](C)(C(=O)N[C@@H](Cc2ccc(O)cc2)C(N)=O)NC(=O)[C@H](CCC(=O)O)NC(=O)[C@H](CC(N)=O)NC(=O)[C@H](CC(C)C)NC1=O)C(C)C)C(C)C | 330 |  | Non-Toxic | 970 | > 100000 | 45.6% | 76.4 | Activity [3]: Active; EC50 [6, 11]: 1580 nM; Activity [7]: Active |
| CCCC[C@H](NC(=O)[C@H](CCC(=O)O)NC(=O)[C@H](Cc1ccc(O)cc1)NC(=O)[C@@H](NC(=O)[C@H](CC(C)C)NC(=O)[C@H](CC(=O)O)NC(=O)[C@H](CC(C)C)NC(C)=O)[C@@H](C)O)C(=O)N[C@@H](CC(C)C)C(=O)N[C@@H](CO)C(=O)N[C@@H](CC(C)C)C(=O)N[C@@H](CCC(N)=O)C(=O)N[C@@]1(C)CCC/C=C\CCC[C@@](C)(C(=O)N[C@@H](CC(C)C)C(=O)N[C@@H](CC(N)=O)C(=O)N[C@@H](CCC(=O)O)C(=O)N[C@@H](CO)C(=O)N[C@@H](Cc2ccc(O)cc2)C(N)=O)NC(=O)[C@H](CCCCN)NC(=O)[C@H](C(C)C)NC(=O)[C@H](C(C)C)NC1=O (Ac-LDLTYE[Nle]LSLQ[S5]VVK[S5]LNESY-NH2; staple (Z) 12-16) | 630 |  | Non-Toxic |  | > 100000 |  |  | EC50 [4]: 2800 nM; EC50 [6]: 2570 nM |
| CSCC[C@H](NC(=O)[C@H](CCC(=O)O)NC(=O)[C@H](Cc1ccc(O)cc1)NC(=O)[C@@H](NC(=O)[C@H](CC(C)C)NC(=O)[C@H](CC(=O)O)NC(=O)[C@H](CC(C)C)NC(C)=O)[C@@H](C)O)C(=O)N[C@@H](CC(C)C)C(=O)N[C@@H](CO)C(=O)N[C@@H](CC(C)C)C(=O)N[C@@]1(C)CCC/C=C/CCC[C@@](C)(C(=O)N[C@@H](C)C(=O)N[C@@H](CC(C)C)C(=O)N[C@@H](CC(N)=O)C(=O)N[C@@H](CCC(=O)O)C(=O)N[C@@H](CO)C(=O)N[C@@H](Cc2ccc(O)cc2)C(N)=O)NC(=O)[C@H](C(C)C)NC(=O)[C@H](C(C)C)NC(=O)[C@H](CCC(N)=O)NC1=O (Ac-LDLTYEMLSL[S5]QVV[S5]ALNESY-NH2; staple (E) 11-15) | > 50000 |  |  |  |  | inactive |  | Activity [10]: inactive |
| CSCC[C@H](NC(=O)[C@H](CCC(=O)O)NC(=O)[C@H](Cc1ccc(O)cc1)NC(=O)[C@@H](NC(=O)[C@H](CC(C)C)NC(=O)[C@H](CC(=O)O)NC(=O)[C@H](CC(C)C)NC(C)=O)[C@@H](C)O)C(=O)N[C@@H](CC(C)C)C(=O)N[C@@H](CO)C(=O)N[C@@H](CC(C)C)C(=O)N[C@@H](CCC(N)=O)C(=O)N[C@@]1(C)CCC/C=C\CCC[C@@](C)(C(=O)N[C@@H](CC(C)C)C(=O)N[C@@H](CC(N)=O)C(=O)N[C@@H](CCC(=O)O)C(=O)N[C@@H](CO)C(=O)N[C@@H](Cc2ccc(O)cc2)C(N)=O)NC(=O)[C@H](CCCCN)NC(=O)[C@H](C(C)C)NC(=O)[C@H](C(C)C)NC1=O (Ac-LDLTYEMLSLQ[S5]VVK[S5]LNESY-NH2; staple (Z) 12-16) | 260 |  | Non-Toxic | 3030 | > 100000 | 35.5% | 71.1 | Activity [3]: Active; EC50 [6, 11]: 2210 nM; Activity [7]: Active |
| CC[C@H](C)[C@H](NC(=O)[C@H](Cc1ccc(O)cc1)NC(=O)[C@H](CO)NC(=O)[C@H](CCC(=O)O)NC(=O)[C@H](CCC(=O)O)NC(=O)[C@H](CC(C)C)NC(=O)[C@H](CCCCN)NC(=O)[C@H](CCCCN)NC(=O)[C@@H](NC(=O)[C@@H](NC(=O)[C@H](CCC(=O)O)NC(=O)[C@H](CCC(=O)O)NC(=O)[C@H](CC(C)C)NC(=O)[C@H](CCCCN)NC(=O)[C@H](CCCCN)NC(=O)[C@H](CCSC)NC(=O)[C@H](CCC(=O)O)NC(=O)[C@H](Cc1ccc(O)cc1)NC(=O)[C@H](CCC(=O)O)NC(=O)[C@H](CC(C)C)NC(=O)[C@H](CC(=O)O)NC(=O)[C@H](CC(C)C)NC(=O)[C@H](CC(C)C)NC(=O)[C@@H](NC(=O)[C@@H](NC(=O)[C@H](CC(N)=O)NC(=O)[C@@H](NC(=O)[C@H](CCC(N)=O)NC(=O)[C@@H](NC(=O)[C@H](CC(C)C)NC(=O)[C@H](CO)NC(C)=O)[C@@H](C)O)[C@@H](C)CC)[C@@H](C)O)[C@@H](C)O)C(C)C)C(C)C)C(=O)N[C@@H](CC(=O)O)C(=O)N[C@@H](CC(C)C)C(=O)N[C@@H](CCCCN)C(=O)N[C@@H](CCC(=O)O)C(=O)N[C@@H](CC(C)C)C(N)=O | 750 |  |  | 1070 | > 100000 |  |  |  |
| CSCC[C@@H]1NC(=O)[C@H](CCC(=O)O)NC(=O)[C@H](Cc2ccc(O)cc2)NC(=O)[C@@](C)(NC(=O)[C@H](CC(C)C)NC(=O)[C@H](CC(=O)O)NC(=O)[C@H](CC(C)C)NC(C)=O)CCC/C=C\CCC[C@@](C)(C(=O)N[C@@H](CO)C(=O)N[C@@H](CC(C)C)C(=O)N[C@@H](CCC(N)=O)C(=O)N[C@@H](CCC(N)=O)C(=O)N[C@H](C(=O)N[C@H](C(=O)N[C@@H](CCCCN)C(=O)N[C@@H](C)C(=O)N[C@@H](CC(C)C)C(=O)N[C@@H](CC(N)=O)C(=O)N[C@@H](CCC(=O)O)C(=O)N[C@@H](CO)C(=O)N[C@@H](Cc2ccc(O)cc2)C(N)=O)C(C)C)C(C)C)NC1=O | > 50000 | inactive |  |  |  |  |  |  |
| CSCC[C@H](NC(=O)[C@H](CCC(=O)O)NC(=O)[C@]1(C)CCC/C=C\CCC[C@](C)(NC(C)=O)C(=O)N[C@@H](CC(=O)O)C(=O)N[C@@H](CC(C)C)C(=O)N[C@@H]([C@@H](C)O)C(=O)N1)C(=O)N[C@@H](CC(C)C)C(=O)N[C@@H](CO)C(=O)N[C@@H](CC(C)C)C(=O)N[C@@H](CCC(N)=O)C(=O)N[C@@H](CCC(N)=O)C(=O)N[C@H](C(=O)N[C@H](C(=O)N[C@@H](CCCCN)C(=O)N[C@@H](C)C(=O)N[C@@H](CC(C)C)C(=O)N[C@@H](CC(N)=O)C(=O)N[C@@H](CCC(=O)O)C(=O)N[C@@H](CO)C(=O)N[C@@H](Cc1ccc(O)cc1)C(N)=O)C(C)C)C(C)C | > 50000 | inactive |  |  |  |  |  |  |
| CSCC[C@H](NC(=O)[C@H](CCC(=O)O)NC(=O)[C@H](Cc1ccc(O)cc1)NC(=O)[C@@H](NC(=O)[C@H](CC(C)C)NC(=O)[C@H](CC(=O)O)NC(=O)[C@H](CC(C)C)NC(C)=O)[C@@H](C)O)C(=O)N[C@@]1(C)CCC/C=C\CCC[C@@](C)(C(=O)N[C@H](C(=O)N[C@H](C(=O)N[C@@H](CCCCN)C(=O)N[C@@H](C)C(=O)N[C@@H](CC(C)C)C(=O)N[C@@H](CC(N)=O)C(=O)N[C@@H](CCC(=O)O)C(=O)N[C@@H](CO)C(=O)N[C@@H](Cc2ccc(O)cc2)C(N)=O)C(C)C)C(C)C)NC(=O)[C@H](CCC(N)=O)NC(=O)[C@H](CC(C)C)NC(=O)[C@H](CO)NC1=O (Ac-LDLTYEM[S5]SLQ[S5]VVKALNESY-NH2; staple (Z) 8-12) | 10700 |  |  |  |  |  | 56.6 to 66.6 |  |
